# Bioassay records as filed in PubChem.
# TPT1 inhibitor: C. albicans TPT1 enzyme inhibition | recombinant caTPT1, FP RNA substrate dephosphorylation | inhibition, % at 5 µM | actives 0.81% (n = 300,000) | AID 1962;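 active = inhibition above the mean of all tested compounds plus 3 SD, set per screening campaign, cut at about 24% in these data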
# CSN inh: inhibitors of human CSN-mediated cullin deneddylation. Q92905. Purified CSN, SCF-Nedd8-OG deneddylation, fluorescence polarization. inhibition, % at 12.5 µM. actives 0.38% (n = 360,000). AID 651999;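 active = pattern-corrected inhibition above about 35%, with an unprinted fluorescence ratio check between 0.5 and 1.5, limit read from the data, passing the limit was not always enough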
#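 test system = HEK293T-derived human Csn5 enzyme | amount = 0.24 nM Csn5 enzyme, final concentration | medium = Tris/NaCl/DTT buffer, pH 7.5 | schedule = 90 min reaction at room temperature | signal = FP | evaluation = inhibition of Csn5 cleavage, % | compound dosing = single dose of 12.5 µM compound with 0.25% DMSO | probe or stimulus = 10 nM SCFSkp2-Nedd8OG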
# Rpn11 block: blocks the human proteasome subunit Rpn11; actives 0.59% (n = 360,000); AID 588493; inhibition, % at 20 µM; human 26S proteasome, Ub4-pepOG fluorescence polarization; 20S core pre-blocked with epoxomicin;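 active = inhibition at 20 µM, scaled to each plate's controls, above about 33%, limit read from the data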
# SENP1 inh: SENP1 (human) catalytic domain inhibition | recombinant SENP1 catalytic domain, CyPet-SUMO1-YPet FRET cleavage | inhibition, % at 10 µM | Q9P0U3 | actives 0.21% (n = 360,000);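 active = inhibition at least 30% at 10 µM, raw YFP signal under a set limit, fluorescence ratio 0.5 to 1.5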
#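 Assay system: hSENP1 catalytic domain, recombinant. Amount: SENP1 enzyme, 20 pM final. Schedule: 50 min reaction, RT, dark. Technique: FRET, CFP and YFP emission. Control set: no-enzyme wells low, DMSO-plus-enzyme wells high control.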
# ATG4B inhibitor: ATG4B (human) cysteine protease inhibition | Q9Y4P1 | ATG4B cleavage of LC3-PLA2, NBD-HPC fluorescence, 1 h | inhibition, % at 8.33 µM | actives 0.51% (n = 340,000) | AID 504462; in the data active = inhibition above about 40%
# HNF4A DNA FP: change in binding of human HNF4 alpha to DNA; activity change, % at 10 µM; HNF4a-FITC DNA binding, fluorescence polarization, 1 h; actives 0.3% (n = 360,000); in the data active = activity change above about 30%, passing the limit was not always enough
# Target sequence (P41235 whole entry, looked up): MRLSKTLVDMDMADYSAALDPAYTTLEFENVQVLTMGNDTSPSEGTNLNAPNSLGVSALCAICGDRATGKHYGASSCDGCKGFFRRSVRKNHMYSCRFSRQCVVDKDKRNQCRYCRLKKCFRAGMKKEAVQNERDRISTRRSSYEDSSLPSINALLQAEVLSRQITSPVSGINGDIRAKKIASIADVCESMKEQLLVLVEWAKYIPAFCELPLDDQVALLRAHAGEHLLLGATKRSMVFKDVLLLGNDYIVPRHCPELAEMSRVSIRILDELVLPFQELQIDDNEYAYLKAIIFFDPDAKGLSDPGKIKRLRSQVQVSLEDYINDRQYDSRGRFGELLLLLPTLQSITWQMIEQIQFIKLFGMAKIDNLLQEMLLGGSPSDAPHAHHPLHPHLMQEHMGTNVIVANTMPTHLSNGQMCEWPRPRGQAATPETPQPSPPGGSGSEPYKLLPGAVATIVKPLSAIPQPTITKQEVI
# ATG4B confirm: ATG4B (human) inhibition, single-dose confirmed | shares compounds with ATG4B inhibitor | ATG4B protease fluorescent substrate cleavage assay | inhibition, % at 8.33 µM | actives 92% (n = 320) | AID 504757; in the data active = inhibition above about 39%
# PLA2 ctr: inhibits human PLA2, flagging false ATG4B inhibitors; shares compounds with ATG4B inhibitor; purified PLA2, NBD-C6-HPC fluorescence, 45 min; actives 66% (n = 1,600); inhibition, % at 8.33 µM; in the data active = inhibition above about 50%
# Target sequence (P04054 whole entry, looked up): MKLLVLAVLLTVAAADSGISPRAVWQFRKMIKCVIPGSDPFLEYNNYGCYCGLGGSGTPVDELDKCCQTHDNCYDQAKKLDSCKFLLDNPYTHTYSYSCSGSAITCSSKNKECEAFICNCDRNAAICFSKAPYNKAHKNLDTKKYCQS
# A number is an active result; n = inactive; x = no result given. Shown are actives, neighbours in structure and some others; about 2% of the full set was active somewhere.
SMILES,TPT1 inhibitor,CSN inh,Rpn11 block,SENP1 inh,ATG4B inhibitor,HNF4A DNA FP,PLA2 ctr,others
COc1ccc(Cl)cc1-c1cc(C(=O)NCc2ccccc2)[nH]n1,x,n,n,n,x,n,x,
O=C(/C=C1\NC2(CCCC2)Cc2ccccc21)C(=O)N/N=C/c1ccccc1O,n,n,n,n,44,n,n,
COc1cccc(CNC(=O)COC(=O)c2ccc(Cl)s2)c1,x,n,n,n,n,n,x,
COc1ccccc1CNc1nc(Nc2cccc(-c3cnco3)c2)c2sccc2n1,x,n,n,n,x,n,x,
Fc1ccc(CNc2nc(-c3ccco3)cc(C(F)(F)F)n2)cc1,n,n,n,n,41,n,52,
CCCn1c(=S)[nH]c2cc(C(=O)N3CCc4ccccc43)ccc2c1=O,n,n,n,n,65,n,n,
Cc1c(Cl)c([N+](=O)[O-])nn1Cc1ccc(C(=O)Nc2ccc(Cl)cn2)o1,n,n,n,n,45.7,n,n,ATG4B confirm=63.8
Cc1ccccc1NS(=O)(=O)c1cccc2nonc12,n,n,n,n,n,n,x,
CCCNC(=O)C(Cc1ccccc1C)NC(=O)c1ccc(C(F)(F)F)cc1 (stereo not given),x,n,n,n,n,n,x,
COc1cc(C(N)=O)cc(Br)c1OCc1ccccc1,n,n,n,n,70,n,71,
CCc1nc(N2CCC(C)CC2)c2oc3ccccc3c2n1,n,n,n,n,56.9,n,67.8,
Cc1ccc(N(CC(=O)Nc2ccc(F)c(Cl)c2)S(=O)(=O)c2c(C)noc2C)cc1,n,n,n,n,40.6,n,61.0,
CC(C)/C=C/C(=O)N1CCC(N2CCC(C(=O)NCc3ccccn3)CC2)CC1,n,n,n,n,n,n,x,
COc1ccc(C2OC(=O)c3ccccc3S2)cc1 (stereo not given),n,n,n,n,53.9,n,54.0,
CC(C)=CCC[C@](C)(O[C@@H]1O[C@H](CO[C@@H]2OC[C@@H](O)[C@H](O)[C@H]2O)[C@@H](O)[C@H](O)[C@H]1O)C1CC[C@]2(C)C1[C@H](O)CC1[C@@]3(C)CC[C@H](O[C@@H]4O[C@H](CO)[C@@H](O)[C@H](O)[C@H]4O)C(C)(C)C3CC[C@]12C (stereo not given in full),x,n,n,n,n,n,x,
CCCOc1c(Br)cc(C(N)=O)cc1OCC,n,n,n,n,42,n,56,
CCOC(=O)c1c(/N=C/C2=C(O)CC(C)(C)CC2=O)sc(C)c1C,n,n,n,n,62,n,n,ATG4B confirm=69
CC(=O)N1C[C@H]2CON(C)[C@H]2C[C@H]1c1cccc(N2CCOCC2)c1,x,n,n,n,x,n,x,
c1ccc(CSc2nnc3c(n2)OC(c2ccco2)Nc2ccccc2-3)cc1 (stereo not given),n,n,n,n,42,n,n,ATG4B confirm=96
COc1ccc(CCN2CC(C(=O)NCc3ccon3)CCC2=O)cc1 (stereo not given),x,n,n,n,x,n,x,
Cc1cccc(NC(=O)COC(=O)c2ccccc2-c2nc3ccccc3s2)c1C,n,n,n,n,48,n,51,
O=C1/C(=C/c2cccnc2)SC(=S)N1Cc1ccco1,x,n,n,n,n,n,x,
COc1cc(CCC(=O)Nc2cc(S(=O)(=O)N3CCOCC3)ccc2OC(C)C)cc(OC)c1OC,x,n,n,n,x,n,x,
O=C(NCCc1ccccc1)C1CCCN(C(=O)Nc2ccc(F)cc2)C1 (stereo not given),n,n,n,n,n,n,x,
Cc1c(N2C(=O)c3cccc4cccc(c34)C2=O)c(=O)n(-c2ccccc2)n1C,n,n,n,n,n,n,x,
SMILES,TPT1 inhibitor,CSN inh,Rpn11 block,SENP1 inh,ATG4B inhibitor,HNF4A DNA FP,PLA2 ctr,others
C[C@H](O)[C@@H]1C(=O)N2CCc3ccc(-c4ccccc4)cc3[C@@H]2C[C@@H]1N(C)C(=O)Nc1cc(Cl)cc(Cl)c1,x,n,n,n,n,n,x,
CC1(C)SC(=S)N(NC(=O)Nc2cccc3ccccc23)C1N(O)C(=O)Nc1ccccc1 (stereo not given),n,n,n,n,46,n,58,
CCOc1c(Br)cc(C(N)=O)cc1OCc1ccccc1,n,n,n,n,79,n,80,
Cc1ccc(S(=O)(=O)N(Cc2ccccc2)Cc2ccco2)cc1,n,n,n,n,44,n,56,
O=C(O)CN1C(=O)/C(=C\c2cc(Br)ccc2OCc2ccccc2F)SC1=S,n,n,n,n,55.8,n,51.4,
CCN(C(=O)COC(=O)CCOc1cc(C)ccc1C)c1c(N)n(Cc2ccccc2)c(=O)[nH]c1=O,x,n,n,n,n,n,x,
O=C(O)c1cc(N/N=C2/CC(c3ccccc3)Oc3ccccc32)ccc1Cl (stereo not given),n,n,n,n,48.9,n,n,ATG4B confirm=59.2
O=C(CCC1CCCCC1)Nc1ccccc1-c1ccccc1,n,n,n,n,53,n,54,
CCC(C)c1ccccc1NC(=O)COC(=O)c1ccc2[nH]c3c(c2c1)CCCC3 (stereo not given),n,n,n,n,42,n,57,
CN=Cc1sc2ccccc2c1O,n,n,n,n,n,n,x,
COc1ccccc1/C=C1\SC(=S)N(Nc2nc(C)cc(C)n2)C1=O,n,n,n,n,n,n,x,
CCC(C)c1ccc(C(C)NC(=S)NCc2ccc(F)cc2)cc1 (stereo not given),n,n,n,n,63.0,n,77.6,
COc1ccc2c(c1)C(c1ccc(C)o1)=NNC(c1ccccc1)=N2,n,n,n,n,42,n,n,ATG4B confirm=69
O=C(Nc1ccc(Cl)cc1)c1ccco1,n,n,n,n,n,n,x,
CC(=O)C(=Cc1ccc(Cl)cc1)C(=O)c1ccccc1,x,n,n,n,x,n,x,
CC(C)c1ccc(NC2CCCN(C(=O)CC3CCCC3)C2)cc1 (stereo not given),n,n,n,n,87,n,89,
Cc1ccc(C)c(N2CCN(S(=O)(=O)c3ccc4c(c3)CCN4C(=O)CCC(=O)O)CC2)c1,n,n,n,n,n,n,x,
CN(C)c1ccc(CNC(=O)C2(C)Cc3c(-c4ccc5c(c4)OCO5)ccnc3O2)cc1 (stereo not given),x,n,n,n,x,n,x,
COc1ccc([C@H]2CC(=O)C=C(c3ccccc3-c3ccccc3)C2)cc1,x,n,n,n,41.8,n,57.7,
NC(=O)C1Cc2ccccc2CN1C(=O)c1cc(C2CC2)nn1-c1ccccc1 (stereo not given),x,n,n,n,91.5,n,92.3,
CCc1ccc(C(O)c2ncc(-c3cccc(C)c3)[nH]2)cc1 (stereo not given),x,n,n,n,x,n,x,
CC(=O)N(C(C)=O)N1C(=O)/C(=C/c2ccc(Cl)cc2)SC1=S,n,n,n,n,67.8,n,57.2,
NNC(=O)CSc1cccc2cccnc12,n,n,n,n,n,n,x,
CC(C)c1[nH]nc2c1C(c1ccc(OC(=O)c3ccco3)cc1)C(C#N)=C(N)O2 (stereo not given),n,n,n,n,83,n,84,
